# Measurements published in ChEMBL document CHEMBL4308909, “Synthesis, Antioxidant Activity and Cytotoxicity of N-Functionalized Organotellurides” (Bioorg Med Chem, 2019).
# Calls of active or inactive are those of the source. The rule behind the calls is not given here.
# What was measured:
# [1] = Antioxidant activity of the compound assessed as DPPH radical scavenging activity after 30 mins by spectrophotometric method; type: functional
# Summary of the method: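 Methanolic DPPH (130 μmol L⁻¹ before mixing, 1:1 with sample) mixed with methanolic samples at several concentrations, 30 min at room temperature in the dark, absorbance at 517 nm. Percent scavenging calculated against a methanol-plus-DPPH control. IC50 from linear regression, triplicate. Quercetin reference.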
# [2] = Antioxidant activity assessed as ferric ion reducing activity by measuring trolox equivalents after 40 mins by FRAP assay; type: functional
# Summary of the method: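 Samples at several concentrations incubated with reagent at 37 °C for 40 min in the dark, absorbance read at 593 nm. Expressed as trolox equivalent antioxidant capacity. Quercetin reference.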
# L929 [3] = assay: Cytotoxicity against mouse L929 cells assessed as reduction in cell viability at 1.9 to 15.6 ug/ml after 24 hrs by neutral red staining-based spectrophotometric analysis; conditions: l929, 24 h
# Summary of the method: (§1)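 L929 fibroblasts grown in DMEM with 2 mM L-glutamine, 10% FBS, penicillin/streptomycin, 37 °C, 5% CO₂. Cells seeded at 2.5 × 10⁵ cells ml⁻¹ and treated after 24 h with 1.95–15.625 μg mL⁻¹ for 24 h (DMSO ≤1.5% final). Neutral red (40 μg mL⁻¹) for 3 h, fixed, dye extracted with ethanol/acetic acid, read at 540 nm. Compared with negative control by Tukey's test.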
# [4] = Antioxidant activity assessed as ABTS radical scavenging activity after 16 hrs by spectrophotometric analysis; type: functional
# Summary of the method: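 ABTS radical cation generated from ABTS (7 mmol L⁻¹) plus potassium persulfate (140 mmol L⁻¹), 16 h at room temperature in the dark, diluted in ethanol to absorbance 0.70 at 734 nm. Sample added at several concentrations, read at 734 nm after 6 min. Trolox calibration curve (20–600 μmol L⁻¹) in ethanol, results in mmol TE g⁻¹. Quercetin reference.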
# L929 [5] = assay: Cytotoxicity against mouse L929 cells assessed as reduction in cell viability at 3.9 to 15.6 ug/ml after 24 hrs by neutral red staining-based spectrophotometric analysis; conditions: l929, 24 h; summary of the method: as §1
# L929 [6] = assay: Cytotoxicity against mouse L929 cells assessed as reduction in cell viability at 1.9 ug/ml after 24 hrs by neutral red staining-based spectrophotometric analysis; conditions: l929, 24 h; summary of the method: as §1
SMILES,IC50 [1],Activity [2],Activity (L929 [3]),Activity [4],Activity (L929 [5]),Activity (L929 [6])
C/C(=N\O)c1ccc([Te]CCCO)cc1,13.06 µg/mL,inactive,Non-Toxic,,,
CCCC[Se]c1ccc(C(C)NCC(C)C)cc1 (centres undefined),> 100 µg/mL,,,,,
CCCC[Te]c1ccc(C(C)NCC(C)C)cc1 (centres undefined),12.49 µg/mL,inactive,,inactive,Non-Toxic,
CCCC[Te]c1ccc(/C(C)=N/O)cc1,7.79 µg/mL,Active,,Active,Toxic,Non-Toxic
CCCC[Te]c1ccc(/C(C)=N/N)cc1,5.08 µg/mL,,Non-Toxic,,,
CCCCNC(C)c1ccc([Te]CCCC)cc1 (centres undefined),8.63 µg/mL,inactive,,inactive,Non-Toxic,
CCCC[Te]c1cccc(/C(C)=N/O)c1,5.12 µg/mL,Active,,Active,Toxic,Non-Toxic
O=c1c(O)c(-c2ccc(O)c(O)c2)oc2cc(O)cc(O)c12 [QUERCETIN],2.54 µg/mL,Active,,Active,,
CCCC[Se]c1ccc(C(C)N)cc1 (centres undefined),> 100 µg/mL,,,,,
CCCC[Te]c1ccc(C(C)NCc2ccccc2)cc1 (centres undefined),11.41 µg/mL,inactive,,inactive,Non-Toxic,
CCCC[Te]c1ccc(C(C)N)cc1 (centres undefined),12.07 µg/mL,Active,,Active,Toxic,Non-Toxic
C=CCNC(C)c1ccc([Te]CCCC)cc1 (centres undefined),> 100 µg/mL,,,,,
CCCC[Te]c1cccc(C(C)N)c1 (centres undefined),19.22 µg/mL,Active,,Active,Toxic,Non-Toxic
CCCC[Se]c1cccc(C(C)N)c1 (centres undefined),> 100 µg/mL,,,,,
